What all share (format): functional, organism-based
In test [1] the test system is Plasmodium falciparum. Briefly: Antiplasmodial activity against multidrug-resistant Plasmodium falciparum […] after 18 hrs by [3H]hypoxanthine incorporation assay. Summed up:
(§1)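 Reference strains (multidrug-resistant V1S, drug-sensitive 3D7) in RPMI 1640 with 15% human serum. Threefold drug dilutions; 0.5% parasitemia, 1.5% hematocrit; 66 h at 37°C under 5% O2/5% CO2/90% N2, then [3H]hypoxanthine added for 18 h, freeze-thaw lysis, counting. IC50 by nonlinear regression of dose-response; four determinations per strain.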

Test [2] has as its system Plasmodium falciparum. In words: Antiplasmodial activity against multidrug-sensitive Plasmodium falciparum 3D7 after 18 hrs by [3H]hypoxanthine incorporation assay. The method in brief:
as §1

The test system of test [3] is Plasmodium falciparum. Briefly: Antiplasmodial activity against Plasmodium falciparum clinical isolate after 18 hrs by [3H]hypoxanthine incorporation assay. Summed up: (§2)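 Kenyan field isolates, culture-adapted in long term (some cryopreserved first), grown in RPMI 1640 with 15% human serum, HEPES, bicarbonate, glutamine and pABA. Genotyped at pfcrt 76 and pfmdr1 86 from dried blood spots. Threefold dilutions; 0.5% parasitemia, 1.5% hematocrit; 66 h at 37°C in 5% O2/5% CO2/90% N2, then [3H]hypoxanthine for 18 h. IC50 by nonlinear regression; each isolate measured twice.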

In test [4] the test system is Plasmodium falciparum. In words: Antiplasmodial activity against Plasmodium falciparum harboring mutant pfcrt-76 gene after 18 hrs by [3H]hypoxanthine incorporation assay. The method in brief:
as §2

The test system of test [5] is Plasmodium falciparum. Briefly: Antiplasmodial activity against Plasmodium falciparum harboring wild type pfmdr-1-86 gene after 18 hrs by [3H]hypoxanthine incorporation assay. The method in brief: as §2
The test system of test [6] is Plasmodium falciparum. Briefly: Antiplasmodial activity against Plasmodium falciparum harboring mutant pfmdr-1-86 gene after 18 hrs by [3H]hypoxanthine incorporation assay. The method in brief: as §2
Test [7] has as its system Plasmodium falciparum. Briefly: Antiplasmodial activity against Plasmodium falciparum harboring wild type and mutant pfcrt-76 gene after 18 hrs by [3H]hypoxanthine incorporation assay. The method in brief: as §2
The subject of test [8] is Plasmodium falciparum. In words: Antiplasmodial activity against Plasmodium falciparum harboring mutant pfcrt-76 and mutant pfmdr-1-86 gene after 18 hrs by [3H]hypoxanthine incorporation assay. The method in brief:
as §2

Test [9] relates to Plasmodium falciparum. Briefly: Antiplasmodial activity against Plasmodium falciparum harboring mutant pfcrt-76 and wild type pfmdr-1-86 gene after 18 hrs by [3H]hypoxanthine incorporation assay. The method in brief:
as §2

The test system of test [10] is Plasmodium falciparum. Briefly: Antiplasmodial activity against Plasmodium falciparum harboring wild type and mutant pfmdr-1-86 gene after 18 hrs by [3H]hypoxanthine incorporation assay. The method in brief: as §2
Test [11] relates to Plasmodium falciparum. Briefly: Antiplasmodial activity against Plasmodium falciparum harboring wild type pfcrt-76 and mutant pfmdr-1-86 gene after 18 hrs by [3H]hypoxanthine incorporation assay. The method in brief:
as §2

Test [12] relates to Plasmodium falciparum. Briefly: Antiplasmodial activity against Plasmodium falciparum harboring wild type pfcrt-76 and wild type pfmdr-1-86 gene after 18 hrs by [3H]hypoxanthine incorporation assay. The method in brief:
as §2

The subject of test [13] is Plasmodium falciparum. In words: Antiplasmodial activity against Plasmodium falciparum harboring wild type pfcrt-76 gene after 18 hrs by [3H]hypoxanthine incorporation assay. Summed up: as §2

Results on 4 compounds are retold here after ChEMBL document CHEMBL1649283, “In vitro activities of piperaquine, lumefantrine, and dihydroartemisinin in Kenyan Plasmodium falciparum isolates and polymorphisms in pfcrt and pfmdr1” (Antimicrob Agents Chemother, 2009).

Consider `C[C@H]1[C@@H](O)O[C@@H]2O[C@@]3(C)CC[C@H]4[C@H](C)CC[C@@H]1[C@@]24OO3` [ARTENIMOL], for which the IC50 was 2 nM with Plasmodium falciparum [1]; 2 nM in the test on Plasmodium falciparum [2]; 2 nM in the test with Plasmodium falciparum [3]; less than 25 nM with Plasmodium falciparum [4]; 3 nM with Plasmodium falciparum [5]; 2 nM in the test with Plasmodium falciparum [6].

Take `CCN(CC)CCCC(C)Nc1ccnc2cc(Cl)ccc12` (configuration not stated) [CHLOROQUINE]: the IC50 was found to be 21 nM in the test on Plasmodium falciparum [7], 57 nM with Plasmodium falciparum [4], 72 nM in the test on Plasmodium falciparum [8] and 54 nM in the test with Plasmodium falciparum [9].

As to `CCCCN(CCCC)CC(O)c1cc(Cl)cc2c1-c1ccc(Cl)cc1/C2=C/c1ccc(Cl)cc1` (configuration not stated) [LUMEFANTRINE], the IC50 in the test with Plasmodium falciparum [1] worked out at 24 nM; in the test on Plasmodium falciparum [2] it was 96 nM; with Plasmodium falciparum [3] it was 50 nM; in the test with Plasmodium falciparum [7], 67 nM; in the test on Plasmodium falciparum [4] it was 43 nM; in the test on Plasmodium falciparum [5] it was 124 nM. In addition, the half-inhibitory concentration (IC50) stood at 43 nM in the test with Plasmodium falciparum [6]; 57 nM with Plasmodium falciparum [10]; 31 nM in the test with Plasmodium falciparum [8]; 99 nM in the test with Plasmodium falciparum [9]; 63 nM in the test on Plasmodium falciparum [11]; 173 nM in the test with Plasmodium falciparum [12].

As for `Clc1ccc2c(N3CCN(CCCN4CCN(c5ccnc6cc(Cl)ccc56)CC4)CC3)ccnc2c1` [PIPERAQUINE], the IC50 in the test on Plasmodium falciparum [1] was 42 nM; in the test with Plasmodium falciparum [2] it was 27 nM; in the test on Plasmodium falciparum [3], 32 nM; in the test with Plasmodium falciparum [13] it was 35 nM; in the test with Plasmodium falciparum [4] it was 38 nM.

The IC50 is the midpoint of a concentration-inhibition curve. A higher IC50 goes with lower potency.
